Experimental data published in ChEMBL document CHEMBL4732131, “Design, synthesis and evaluation of novel thienopyrimidine-based agents bearing diaryl urea functionality as potential inhibitors of angiogenesis” (Eur J Med Chem, 2021).
Calls of active or inactive are those of the source. No cut-off for these calls is given here.

Assays:
Chorioallantoic membrane [1] = experiment: Vascular disruptive effect in chicken fertilized egg chorioallantoic membrane assessed as decrease in number of capillary blood vessels by CAM assay relative to control; assay type: functional, tissue-based; parameters: concentration or dose not given beside the values; conditions: Gallus gallus, dose or concentration not given here
Chorioallantoic membrane [2] = experiment: Vascular disruptive effect in chicken fertilized egg chorioallantoic membrane assessed as reduced length of blood vessels by CAM assay; assay type: functional, tissue-based; conditions: Gallus gallus
HUVEC [3] = experiment: Antiproliferative activity against HUVEC incubated for 48 hrs by MTT assay; assay type: functional, cell-based; conditions: Homo sapiens
How it was run: (§1)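 8000 cells per well in complete medium, settled overnight at 37 °C under 5% CO2. Compounds were added from DMSO over a range of concentrations and incubated 48 h at 37 °C. MTT (5% solution) was added for 4 h and absorbance read at 570 nm. IC50 was taken from survival-versus-concentration curves. Negative control was 0.1% DMSO.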

HepG2 = experiment: Antiproliferative activity against human HepG2 cells incubated for 48 hrs by MTT assay; assay type: functional, cell-based; conditions: HepG2, 48 h; how it was run: as §1
T47D = experiment: Antiproliferative activity against human T47D cells incubated for 48 hrs by MTT assay; assay type: functional, cell-based; how it was run: as §1
PC-3 [4] = experiment: Antiproliferative activity against human PC-3 cells incubated for 48 hrs by MTT assay; assay type: functional, cell-based; conditions: PC-3, 48 h; how it was run: as §1
PC-3 [5] = experiment: Induction of apoptosis in human PC-3 cells assessed as viable cells at IC50 measured after 48 hrs by Annexin V-FITC/propidium iodide staining based flow cytometry (reference value: 81.4%); assay type: functional
HUVEC [6] = experiment: Induction of cell cycle arrest in HUVEC assessed as number of cells at S phase at IC50 after 48 hrs by flow cytometry (reference value: 41.49%); assay type: functional, Homo sapiens
How it was run: (§2)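 Cells were PI-stained and analysed by flow cytometry, with the phase fractions (subG1, G1, S, G2/M) taken from DNA content.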

HUVEC [7] = experiment: Induction of cell cycle arrest in HUVEC assessed as number of cells at G1 phase at IC50 after 48 hrs by flow cytometry (reference value: 40.93%); assay type: functional, Homo sapiens; how it was run: as §2
[8] = Cytotoxicity against human Hu02 cells incubated for 48 hrs by MTT assay; assay type: cell-based; conditions: Hu02, 48 h; how it was run: as §1
HUVEC [9] = experiment: Induction of apoptosis in HUVEC assessed as late apoptotic cells at IC50 measured after 48 hrs by Annexin V-FITC/propidium iodide staining based flow cytometry (reference value: 7.23%); assay type: functional, Homo sapiens
HUVEC [10] = experiment: Induction of apoptosis in HUVEC assessed as viable cells at IC50 measured after 48 hrs by Annexin V-FITC/propidium iodide staining based flow cytometry (reference value: 87.4%); assay type: functional, Homo sapiens
PC-3 [11] = experiment: Induction of cell cycle arrest in human PC3 cells assessed as accumulation at G1 phase at IC50 after 48 hrs by flow cytometry (reference value: 44.11%); assay type: functional
HUVEC [12] = experiment: Induction of apoptosis in HUVEC assessed as necrotic cells at IC50 measured after 48 hrs by Annexin V-FITC/propidium iodide staining based flow cytometry (reference value: 0.891%); assay type: functional, Homo sapiens
PC-3 [13] = experiment: Induction of cell cycle arrest in human PC-3 cells assessed as number of cells at S phase at IC50 after 48 hrs by flow cytometry (reference value: 44.12%); assay type: functional
PC-3 [14] = experiment: Induction of apoptosis in human PC-3 cells assessed as necrotic cells at IC50 measured after 48 hrs by Annexin V-FITC/propidium iodide staining based flow cytometry (reference value: 7.74%); assay type: functional
PC-3 [15] = experiment: Induction of apoptosis in human PC-3 cells assessed as early apoptotic cells at IC50 measured after 48 hrs by Annexin V-FITC/propidium iodide staining based flow cytometry (reference value: 4.7%); assay type: functional
PC-3 [16] = experiment: Induction of cell cycle arrest in human PC-3 cells assessed as number of cells at SubG1 phase at IC50 after 48 hrs by flow cytometry; assay type: functional
PC-3 [17] = experiment: Induction of apoptosis in human PC-3 cells assessed as late apoptotic cells at IC50 measured after 48 hrs by Annexin V-FITC/propidium iodide staining based flow cytometry (reference value: 5.16%); assay type: functional
PC-3 [18] = experiment: Induction of cell cycle arrest in human PC-3 cells assessed as number of cells at G2 phase at IC50 after 48 hrs by flow cytometry (reference value: 15.97%); assay type: functional
HUVEC [19] = experiment: Induction of cell cycle arrest in HUVEC assessed as number of cells at G2 phase at IC50 after 48 hrs by flow cytometry (reference value: 6.25%); assay type: functional, Homo sapiens; how it was run: as §2
PC-3 [20] = experiment: Down-regulation of VEGFR2 phosphorylation in human PC-3 cells by Western blot analysis; assay type: functional, cell-based; conditions: time 24-72 hrs, TDE = time-dependent effect
PC-3 [21] = experiment: Down-regulation of VEGFR2 phosphorylation in human PC-3 cells at 48 hrs by Western blot analysis; assay type: functional, cell-based; conditions: dose 2.4-5.4 µM
How it was run: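 PC3 cells treated for 48 h at 2.4, 3.6 and 5.4 µM. Lysates run on 12% SDS-PAGE and transferred to nitrocellulose. Membranes probed overnight at 4 °C (12 h) for VEGFR-2 and p-VEGFR-2, with beta-actin as loading control. Detection by ECL.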

HUVEC [22] = experiment: Induction of apoptosis in HUVEC assessed as early apoptotic cells at IC50 measured after 48 hrs by Annexin V-FITC/propidium iodide staining based flow cytometry (reference value: 4.51%); assay type: functional, Homo sapiens

SMILES	inhibition (Chorioallantoic membrane [1]) [%]	IC50 (HUVEC [3]) [µM]	IC50 (HepG2) [µM]	IC50 (T47D) [µM]	IC50 (PC-3 [4]) [µM]	further results
O=C(Nc1ccc(Cl)cc1)Nc1nnc(Sc2ncnc3scc(-c4ccncc4)c23)s1	21	11.6	28.9	23.3	7.7	inhibition (Chorioallantoic membrane [2]): inactive
O=C(Nc1cccc(C(F)(F)F)c1)Nc1nnc(Sc2ncnc3scc(-c4ccncc4)c23)s1		22.4	15.3	45.1	11.5	
CNC(=O)c1cc(Oc2ccc(NC(=O)Nc3ccc(Cl)c(C(F)(F)F)c3)cc2)ccn1 [SORAFENIB]		2.8	29.6	6.4	15.5	Activity (PC-3 [5]): 57.9%; Activity (HUVEC [6]): 27.1%; Activity (HUVEC [7]): 58.69%; IC50 [8]: 40 µM; Activity (HUVEC [9]): 23.8%; Activity (HUVEC [10]): 59.9%; Activity (PC-3 [11]): 66.19%; Activity (HUVEC [12]): 16.4%; Activity (PC-3 [13]): 22.32%; Activity (PC-3 [14]): 23.6%; Activity (PC-3 [15]): 1.92%
O=C(Nc1cccc(Cl)c1)Nc1nnc(Sc2ncnc3scc(-c4ccncc4)c23)s1		21	22.9	43.9	8	
Cc1ccc(NC(=O)Nc2nnc(Sc3ncnc4scc(-c5ccncc5)c34)s2)cc1		19.3	52	17.8	2.1	
O=C(Nc1ccc(F)cc1)Nc1nnc(Sc2ncnc3scc(-c4ccncc4)c23)s1	27	28.3	31.7	18.9	0.97	Activity (PC-3 [5]): 43.3%; inhibition (Chorioallantoic membrane [2]): inactive; Activity (PC-3 [16]): 9.73%; Activity (PC-3 [11]): 55.92%; Activity (PC-3 [13]): 29.76%; Activity (PC-3 [17]): 23%; Activity (PC-3 [14]): 32.2%; Activity (PC-3 [15]): 1.47%
COc1cccc(NC(=O)Nc2nnc(Sc3ncnc4scc(-c5ccncc5)c34)s2)c1		67.7	28.4	56.9	6.8	
Cc1ccc(NC(=O)Nc2nnc(Sc3ncnc4scc(-c5ccncc5)c34)s2)cc1Cl		23.2	16	34.8	4.7	
O=C(Nc1ccccc1)Nc1nnc(Sc2ncnc3scc(-c4ccncc4)c23)s1		19.3	19.4	23.3	5.7	
O=C(Nc1cccc(F)c1)Nc1nnc(Sc2ncnc3scc(-c4ccncc4)c23)s1	35	13.7	64.1	16.7	6.6	inhibition (Chorioallantoic membrane [2]): inactive
O=C(Nc1ccc(Cl)c(Cl)c1)Nc1nnc(Sc2ncnc3scc(-c4ccncc4)c23)s1	65	7.8	61.9	14.6	3.6	Activity (PC-3 [5]): 43.2%; inhibition (Chorioallantoic membrane [2]; dose or concentration not given here): 46%; Activity (HUVEC [6]): 49.8%; Activity (PC-3 [18]): 12.85%; Activity (PC-3 [16]): 4.38%; Activity (HUVEC [19]): 5.53%; Activity (HUVEC [7]): 48.3%; IC50 [8]: 34.3 µM; Activity (HUVEC [9]): 17%; Activity (HUVEC [10]): 55.2%; inhibition (PC-3 [20]): Tde; Activity (PC-3 [11]): 45.2%; Activity (HUVEC [12]): 21%; Activity (PC-3 [13]): 40.58%; inhibition (PC-3 [21]): Dose-dependent effect; Activity (PC-3 [17]): 37%; Activity (PC-3 [14]): 12.6%; Activity (HUVEC [22]): 4.65%; Activity (PC-3 [15]): 7.17%
COc1ccc(NC(=O)Nc2nnc(Sc3ncnc4scc(-c5ccncc5)c34)s2)cc1		16.9	14.6	> 100	9.9	
Cc1cccc(NC(=O)Nc2nnc(Sc3ncnc4scc(-c5ccncc5)c34)s2)c1	29	12.2	20.7	27.2	5.2	inhibition (Chorioallantoic membrane [2]): inactive
O=C(Nc1ccc(Cl)c(C(F)(F)F)c1)Nc1nnc(Sc2ncnc3scc(-c4ccncc4)c23)s1		18.4	45.3	28	12.1	
